Measurements published in ChEMBL document CHEMBL4229494, “Novel tertiary sulfonamides as potent anti-cancer agents” (Bioorg Med Chem, 2018).
≈ marks a conversion by molar mass, not a printed value.

Key:
[1] = Inhibition of Wnt3A-induced Wnt transcription (unknown origin) expressed in HEK293 cells coexpressing TK-driven Rluc after 20 to 22 hrs by super-top flash reporter gene assay; format: cell-based; conditions: Homo sapiens
How it was run: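 HEK-293 cells (DMEM, 10% FBS) were co-transfected with Super(8x)TOPflash, a Wnt3A expression vector and TK-driven Renilla luciferase. After 8 h at 37 °C, 5% CO2, cells were seeded at 25,000/well and treated at 1.6, 8, 40, 200, 1000 or 5000 nM, or with DMSO, for 20-22 h in triplicate. Firefly/Renilla luminescence was taken relative to DMSO, and IC50 was found by nonlinear regression.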

MDA-MB-231 [2] = assay: Antitumor activity against human MDA-MB-231 cells xenografted in athymic nude mouse assessed as average tumor volume at 20 mg/kg, ip qd administered every consecutive day in presence of doxorubicin at 5 mg/kg/week measured on day 35 relative to control; format: functional
MCF7 [3] = assay: Induction of apoptosis in human MCF7 cells after 24 hrs by caspase-Glo 3/7 reagent based luminescence assay; format: functional, cell-based; conditions: MCF7, 24 h
How it was run: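 MCF-7 cells were plated at 25,000/well (DMEM, 10% FBS) and grown 24 h, then treated at 1.6 nM–5 µM or with DMSO for 24 h. Caspase 3/7 activity was read by Caspase-Glo 3/7 luminescence. Triplicate signals relative to DMSO were analysed by nonlinear regression.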

[4] = Metabolic stability in human liver microsomes measured at > 60 mins in presence of NADPH by HPLC analysis; format: ADME, microsome; conditions: 1 h
MDA-MB-231 [5] = assay: Antiproliferative activity against human MDA-MB-231 cells after 24 hrs by SYBR green dye based fluorescence assay; format: functional, cell-based; conditions: MDA-MB-231, 24 h
How it was run: (§1)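 Cells were plated at 500/well in DMEM/10% FBS and allowed to attach for 24 h at 37 °C, 5% CO2. They were then exposed to 1.6 nM–5 µM or DMSO. One plate was harvested every 24 h over 7 days and frozen at -20 °C. DNA was quantified by SYBR Green fluorescence (Ex495/Em535). Triplicate values relative to DMSO went to nonlinear regression for IC50.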

MCF7 [6] = assay: Antiproliferative activity against human MCF7 cells after 24 hrs by SYBR green dye based fluorescence assay; format: functional, cell-based; conditions: MCF7, 24 h; how it was run: as §1
[7] = Solubility of the compound; format: physicochemical
[8] = Lipophilicity, log D of the compound at pH 3; format: physicochemical; conditions: buffer
[9] = Lipophilicity, log D of the compound at pH 7; format: physicochemical; conditions: buffer
MCF7 [10] = assay: Potentiation of doxorubicin-induced antiproliferative activity against human MCF7 cells at 8 nM after 72 hrs by SYBR green dye based fluorescence assay relative to control; format: functional
How it was run: (§2)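 Cells were plated at 2,000/well (DMEM, 10% FBS) and incubated 24 h at 37 °C, 5% CO2. Test compound at 1.6 nM–2 µM was given with or without doxorubicin (MCF-7: 1.6 nM–2 µM; MDA-MB-231: 4 nM–5 µM), or DMSO, for 72 h. DNA was measured by SYBR Green fluorescence (Ex495/Em535). Triplicate values relative to DMSO were used for IC50 and Chou-Talalay combination index analysis.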

MDA-MB-231 [11] = assay: Potentiation of doxorubicin-induced antiproliferative activity against human MDA-MB-231 cells at 8 nM after 72 hrs by SYBR green dye based fluorescence assay relative to control; format: functional; how it was run: as §2
MCF7 [12] = assay: Synergistic antiproliferative activity against human MCF7 cells assessed as combination index at 8 nM after 72 hrs in presence of doxorubicin by SYBR green dye based fluorescence assay; format: functional; how it was run: as §2
MDA-MB-231 [13] = assay: Synergistic antiproliferative activity against human MDA-MB-231 cells assessed as combination index at 8 nM after 72 hrs in presence of doxorubicin by SYBR green dye based fluorescence assay; format: functional; how it was run: as §2
MCF7 [14] = assay: Synergistic antiproliferative activity against human MCF7 cells assessed as combination index at ED75 after 72 hrs in presence of doxorubicin by SYBR green dye based fluorescence assay; format: functional; how it was run: as §2
MDA-MB-231 [15] = assay: Synergistic antiproliferative activity against human MDA-MB-231 cells assessed as combination index at ED75 after 72 hrs in presence of doxorubicin by SYBR green dye based fluorescence assay; format: functional; how it was run: as §2
MCF7 [16] = assay: Synergistic antiproliferative activity against human MCF7 cells assessed as combination index at ED90 after 72 hrs in presence of doxorubicin by SYBR green dye based fluorescence assay; format: functional; how it was run: as §2
MDA-MB-231 [17] = assay: Synergistic antiproliferative activity against human MDA-MB-231 cells assessed as combination index at ED90 after 72 hrs in presence of doxorubicin by SYBR green dye based fluorescence assay; format: functional; how it was run: as §2
[18] = biological target: Voltage-gated inwardly rectifying potassium channel KCNH2 (Homo sapiens, UniProt Q12809); assay: Inhibition of human ERG up to 50 uM
Voltage-gated inwardly rectifying potassium channel KCNH2, sequence (Q12809 whole entry): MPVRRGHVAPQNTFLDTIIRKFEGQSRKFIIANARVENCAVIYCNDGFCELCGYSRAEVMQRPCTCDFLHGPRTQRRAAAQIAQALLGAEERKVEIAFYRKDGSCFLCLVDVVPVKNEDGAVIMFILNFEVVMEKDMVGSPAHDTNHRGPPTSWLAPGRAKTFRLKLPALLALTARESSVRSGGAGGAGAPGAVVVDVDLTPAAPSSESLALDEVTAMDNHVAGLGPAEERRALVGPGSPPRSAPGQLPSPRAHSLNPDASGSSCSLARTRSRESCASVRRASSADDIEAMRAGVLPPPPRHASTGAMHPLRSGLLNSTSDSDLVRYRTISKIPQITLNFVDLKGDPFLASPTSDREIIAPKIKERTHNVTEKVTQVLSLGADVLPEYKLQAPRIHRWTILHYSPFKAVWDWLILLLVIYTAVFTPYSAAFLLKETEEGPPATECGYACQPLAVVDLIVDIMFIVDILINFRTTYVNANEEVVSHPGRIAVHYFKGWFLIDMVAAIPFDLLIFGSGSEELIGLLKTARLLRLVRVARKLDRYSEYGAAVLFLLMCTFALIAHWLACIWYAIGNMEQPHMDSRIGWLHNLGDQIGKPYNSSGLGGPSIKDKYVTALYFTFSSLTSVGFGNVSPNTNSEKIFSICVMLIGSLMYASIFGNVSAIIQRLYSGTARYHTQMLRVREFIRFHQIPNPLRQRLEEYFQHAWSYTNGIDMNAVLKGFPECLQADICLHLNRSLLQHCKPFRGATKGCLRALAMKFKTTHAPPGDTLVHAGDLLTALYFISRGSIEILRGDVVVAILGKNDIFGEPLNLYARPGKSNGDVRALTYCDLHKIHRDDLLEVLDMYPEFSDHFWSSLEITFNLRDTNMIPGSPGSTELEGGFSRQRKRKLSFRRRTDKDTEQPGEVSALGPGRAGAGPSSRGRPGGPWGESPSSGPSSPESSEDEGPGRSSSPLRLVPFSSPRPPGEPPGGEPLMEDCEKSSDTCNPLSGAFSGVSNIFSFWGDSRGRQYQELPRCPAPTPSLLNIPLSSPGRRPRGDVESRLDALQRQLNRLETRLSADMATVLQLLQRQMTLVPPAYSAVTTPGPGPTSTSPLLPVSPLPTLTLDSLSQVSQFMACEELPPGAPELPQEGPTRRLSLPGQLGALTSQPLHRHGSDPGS

[19] = Metabolic stability in rat liver microsomes measured at > 60 mins in presence of NADPH by HPLC analysis; format: ADME, microsome; conditions: 1 h
[20] = Inhibition of human CYP450 at 50 uM; format: ADME
[21] = Oral bioavailability in rat; format: ADME, organism-based; conditions: in vivo
MDA-MB-231 [22] = assay: Antitumor activity against human MDA-MB-231 cells xenografted in athymic nude mouse assessed as decrease in tumor volume at 20 mg/kg, ip qd administered for 16 consecutive days relative to control; format: functional; parameters: scale not given: the % may be the effect or the level left
MDA-MB-231 [23] = assay: Antitumor activity against human MDA-MB-231 cells xenografted in athymic nude mouse assessed as decrease in tumor volume at 20 mg/kg, ip qd administered for 16 consecutive days in presence of doxorubicin at 5 mg/kg/week relative to control; format: functional; parameters: scale not given: the % may be the effect or the level left
MDA-MB-231 [24] = assay: Antitumor activity against human MDA-MB-231 cells xenografted in athymic nude mouse assessed as average tumor volume at 20 mg/kg, ip qd administered every consecutive day in presence of doxorubicin at 5 mg/kg/week measured on day 51 (reference value: 653 +/- 192 mm3); format: functional
[25] = Drug uptake in serum of athymic nude mouse xenografted with human MDA-MB-231 cells at 20 mg/kg, ip qd administered for 16 consecutive days by HPLC/MS analysis; format: ADME, organism-based; conditions: read-out: Drug uptake
How it was run: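 In the MDA-MB-231 xenografted nu/nu mice given 20 mg/kg/day i.p. for 16 days, serum drug concentration was measured by HPLC at the end of the study and confirmed by LCMS.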

Mus musculus [26] = assay: Upregulation of p53 protein expression level in tumors of athymic nude mouse xenografted with human MDA-MB-231 cells at 20 mg/kg, ip qd administered every consecutive day in presence of doxorubicin at 5 mg/kg/week measured on day 51 by Western blot analysis relative to control; format: functional
How it was run: (§3)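 MDA-MB-231 xenograft tumors were excised from nu/nu mice at study termination (day 51), after 16 days of i.p. treatment started on day 35. p53, phospho-Ser15-p53 and PARP cleavage were quantified by Western blot and compared with vehicle-treated animals.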

Mus musculus [27] = assay: Upregulation of phospho Ser15-53 protein expression level in tumors of athymic nude mouse xenografted with human MDA-MB-231 cells at 20 mg/kg, ip qd administered every consecutive day in presence of doxorubicin at 5 mg/kg/week measured on day 51 by Western blot analysis relative to control; format: functional; how it was run: as §3
Mus musculus [28] = assay: Upregulation of PARP cleavage expression level in tumors of athymic nude mouse xenografted with human MDA-MB-231 cells at 20 mg/kg, ip qd administered every consecutive day in presence of doxorubicin at 5 mg/kg/week measured on day 51 by Western blot analysis relative to control; format: functional; how it was run: as §3
MDA-MB-231 [29] = assay: Synergistic antitumor activity against human MDA-MB-231 cells xenografted in athymic nude mouse assessed as reduction in tumor weight at 20 mg/kg, ip qd administered every consecutive day in presence of doxorubicin at 5 mg/kg/week measured on day 51; format: functional; parameters: scale not given: the % may be the effect or the level left
MDA-MB-231 [30] = assay: Antitumor activity against human MDA-MB-231 cells xenografted in athymic nude mouse assessed as decrease in tumor volume at 5 mg/kg, ip administered per week for 16 days relative to control; format: functional; parameters: scale not given: the % may be the effect or the level left

SMILES: CC(=O)N(C)c1ccc(S(=O)(=O)N2CCCc3ccccc32)cc1
- IC50 [1]: > 5000 nM

SMILES: O=C1CCCN1c1ccc(S(=O)(=O)Nc2cccc3ccccc23)cc1
- IC50 [1]: > 5000 nM

SMILES: CC1CCc2ccccc2N1S(=O)(=O)c1ccc(N2CCCC2=O)cc1 (racemic)
- IC50 [1]: 11 nM

SMILES: CN1CCN(S(=O)(=O)c2ccc(N3CCCC3=O)cc2)c2ccccc21
- Activity (MDA-MB-231 [2]): 154 mm3
- EC50 (MCF7 [3]): 13 nM
- Stability [4]: Stable
- IC50 [1]: 11 nM
- IC50 (MDA-MB-231 [5]): 13 nM
- IC50 (MCF7 [6]): 10 nM
- solubility [7]: 28.2 µM (≈ 10.5 µg/mL)
- logD [8]: 1.9
- logD [9]: 1.9
- fold change (FC) (MCF7 [10]): 2 - 3
- fold change (FC) (MDA-MB-231 [11]): 2 - 3
- CI (MCF7 [12]): <1
- CI (MDA-MB-231 [13]): <1
- CI (MCF7 [14]): 0.75
- CI (MDA-MB-231 [15]): 0.68
- CI (MCF7 [16]): 0.97
- CI (MDA-MB-231 [17]): 0.72
- inhibition (INH) [18]: Not Active
- Stability [19]: Stable
- inhibition (INH) [20]: Not Active
- bioavailability [21]: 15 to 20%
- Activity (MDA-MB-231 [22]): 91.5%
- Activity (MDA-MB-231 [23]): 93.7 - 96.2%
- Activity (MDA-MB-231 [24]): 24.7 mm3
- concentration at 16 days [25]: 200 ng/mL
- fold change (FC) (Mus musculus [26]): 1.5
- fold change (FC) (Mus musculus [27]): 3
- fold change (FC) (Mus musculus [28]): 30
- Activity (MDA-MB-231 [29]): 93.7%

SMILES: O=C1CCCN1c1ccc(S(=O)(=O)N2CCNc3ccccc32)cc1
- IC50 [1]: > 5000 nM

SMILES: CN1CCN(S(=O)(=O)c2ccc(N3CCC=N3)cc2)c2ccccc21
- EC50 (MCF7 [3]): 5 nM
- IC50 [1]: 18 nM
- IC50 (MDA-MB-231 [5]): 13 nM
- IC50 (MCF7 [6]): 7 nM

SMILES: CN1CCN(S(=O)(=O)c2ccc(N3CCCC3)cc2)c2ccccc21
- EC50 (MCF7 [3]): 6 nM
- IC50 [1]: 7 nM
- IC50 (MDA-MB-231 [5]): 16 nM
- IC50 (MCF7 [6]): 4 nM

SMILES: Cc1ccc2c(c1)CCCN2S(=O)(=O)c1ccc(N2CCCC2=O)cc1
- EC50 (MCF7 [3]): 61 nM
- IC50 [1]: 7 nM
- IC50 (MDA-MB-231 [5]): 17 nM
- IC50 (MCF7 [6]): 15 nM

SMILES: O=C1CCCN1c1ccc(S(=O)(=O)N2CCc3ccccc3C2)cc1
- IC50 [1]: 634 nM

SMILES: O=C1CCCN1c1ccc(S(=O)(=O)N2CCCc3cc(C(F)(F)F)ccc32)cc1
- IC50 [1]: 54 nM

SMILES: O=C1CCCN1c1ccc(S(=O)(=O)N2CCOc3ccccc32)cc1
- IC50 [1]: 10 nM
- solubility [7]: 26.6 µM (≈ 9.53 µg/mL)
- logD [8]: 1.7
- logD [9]: 1.7

SMILES: O=C1CCCN1c1ccc(S(=O)(=O)N2CCCc3cc(Cl)ccc32)cc1
- IC50 [1]: 13 nM
- solubility [7]: 2.9 µM (≈ 1.13 µg/mL)
- logD [8]: 3.1
- logD [9]: 3.1

SMILES: COc1cccc2c1C(=O)c1c(O)c3c(c(O)c1C2=O)C[C@@](O)(C(=O)CO)C[C@@H]3O[C@H]1C[C@H](N)[C@H](O)[C@H](C)O1 [DOXORUBICIN]
- Activity (MDA-MB-231 [30]): 84.3%

SMILES: O=S(=O)(c1ccc(N2CCCC2)cc1)N1CCCc2ccccc21
- IC50 [1]: 20 nM
- solubility [7]: < 0.5 µM
- logD [8]: 3.6
- logD [9]: 3.7

SMILES: CC(C)(C)c1ccc2c(c1)CCCN2S(=O)(=O)c1ccc(N2CCCC2=O)cc1
- EC50 (MCF7 [3]): 307 nM
- IC50 [1]: 660 nM
- IC50 (MDA-MB-231 [5]): 608 nM
- IC50 (MCF7 [6]): 318 nM
